This is an account of results in ChEMBL document CHEMBL4028911, “Discovery of a Small-Molecule Bromodomain-Containing Protein 4 (BRD4) Inhibitor That Induces AMP-Activated Protein Kinase-Modulated Autophagy-Associated Cell Death in Breast Cancer” (J Med Chem, 2017).

pIC50: −log10 of the molar value.

The assay has as its target Bromodomain-containing protein 3 (Homo sapiens, UniProt Q15059). The experiment in a line: Inhibition of recombinant human N-terminal GST-tagged BRD3 bromodomain-2 (306 to 417 residues) expressed in Escherichia coli expression system after 120 mins by TR-FRET assay. The gist of the method:
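TR-FRET bromodomain binding. Recombinant BRD domain, BET ligand and test agent in 20 μl assay buffer with 1% DMSO final. Incubated 120 min at room temperature. Blank lacks BET ligand.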
(In general: TR-FRET usually uses a lanthanide donor and a delayed reading to cut background.)

Chain of Bromodomain-containing protein 3 (Q15059 whole entry, the tested form may be a part): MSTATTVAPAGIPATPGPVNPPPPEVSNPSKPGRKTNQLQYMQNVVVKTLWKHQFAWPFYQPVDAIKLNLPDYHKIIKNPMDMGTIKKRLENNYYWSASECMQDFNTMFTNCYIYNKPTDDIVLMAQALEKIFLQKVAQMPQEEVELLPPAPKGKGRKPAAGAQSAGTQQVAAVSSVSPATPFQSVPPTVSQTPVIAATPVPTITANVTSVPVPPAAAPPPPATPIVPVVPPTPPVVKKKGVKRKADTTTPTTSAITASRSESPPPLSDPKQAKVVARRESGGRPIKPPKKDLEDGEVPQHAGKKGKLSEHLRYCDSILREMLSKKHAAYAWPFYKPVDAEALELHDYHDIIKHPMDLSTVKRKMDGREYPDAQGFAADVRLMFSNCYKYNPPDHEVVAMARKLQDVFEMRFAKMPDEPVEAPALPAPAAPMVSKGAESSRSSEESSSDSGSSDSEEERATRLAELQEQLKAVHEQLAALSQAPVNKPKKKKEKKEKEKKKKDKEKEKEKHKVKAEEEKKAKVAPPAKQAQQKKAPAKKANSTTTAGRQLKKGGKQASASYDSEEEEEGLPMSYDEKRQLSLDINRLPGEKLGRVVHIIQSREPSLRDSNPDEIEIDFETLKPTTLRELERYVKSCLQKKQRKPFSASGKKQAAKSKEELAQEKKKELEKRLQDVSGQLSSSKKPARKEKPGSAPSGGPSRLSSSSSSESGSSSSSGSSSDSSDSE

Turning to `Cc1cc(-c2nc3sc4c(c3c(=O)[nH]2)CCN(C)C4)cc(C)c1O`, the pIC50 (usually the negative decadic logarithm of the IC50, by convention in mol/L) is less than 4.00.
